Measured values reported in ChEMBL document CHEMBL1156899, “Novel 1,3-dihydro-benzimidazol-2-ones and their analogues as potent non-nucleoside HIV-1 reverse transcriptase inhibitors” (Bioorg Med Chem, 2010).

Key:
[1] = biological target: Human immunodeficiency virus type 1 reverse transcriptase (Human immunodeficiency virus 1, UniProt Q72547, K103N); test: Inhibition of HIV1 reverse transcriptase K103N mutant by RNA-dependent DNA polymerase activity assay
[2] = biological target: Human immunodeficiency virus type 1 reverse transcriptase (Human immunodeficiency virus 1, UniProt Q72547, Y181I); test: Inhibition of HIV1 reverse transcriptase Y181I mutant by RNA-dependent DNA polymerase activity assay
[3] = Selectivity index, ratio of CC50 for human MT4 cells to EC50 for HIV1 3B; format: toxicity, cell-based; conditions: read-out: Ratio CC50/EC50
[4] = test system: Human immunodeficiency virus 1; test: Antiviral activity against HIV1 3B infected in human MT4 cells assessed inhibition of viral-induced cytopathic effect after 5 days; format: functional, organism-based; conditions: Human immunodeficiency virus 1, 3B, MT4, 120 h
How it was run: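 MT-4 cells infected with HIV-1 IIIB at about 100 times the CCID50 per mL of suspension, then mixed 1:1 with serial compound dilutions and incubated at 37 °C for five days. Viable cell number was then determined.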

[5] = biological target: Human immunodeficiency virus type 1 reverse transcriptase (Human immunodeficiency virus 1, UniProt Q72547, L100I); test: Inhibition of HIV1 reverse transcriptase L100I mutant by RNA-dependent DNA polymerase activity assay
[6] = biological target: Human immunodeficiency virus type 1 reverse transcriptase (Human immunodeficiency virus 1, UniProt Q72547); test: Inhibition of RNA-dependent DNA polymerase activity of HIV1 reverse transcriptase using poly(rA)/pligo(dT) template
[7] = Cytotoxicity in human MT4 cells assessed as reduction in cell viability; format: cell-based

Compound: Cc1cc(C)cc(S(=O)(=O)n2c(=O)[nH]c3ccc(Cl)cc32)c1
- IC50 [1]: 400 nM
- IC50 [2]: > 40000 nM
- selectivity ratio [3]: 17800
- EC50 [4]: 2.2 nM
- IC50 [5]: 9 nM

Compound: Cc1cccc(S(=O)(=O)n2c(=O)[nH]c3ccc(Cl)cc32)c1
- IC50 [1]: 10000 nM
- IC50 [2]: > 40000 nM
- IC50 [6]: 21 nM
- CC50 [7]: > 308000 nM
- selectivity ratio [3]: > 20500
- EC50 [4]: 15.1 nM
- IC50 [5]: 70 nM

Compound: Cc1ccc(S(=O)(=O)n2c(=O)[nH]c3ccc(Cl)cc32)cc1
- IC50 [6]: 149 nM
- CC50 [7]: 134000 nM
- selectivity ratio [3]: 2900
- EC50 [4]: 46 nM

Compound: O=c1[nH]c2ccc(Cl)cc2n1S(=O)(=O)c1cccc(OC(F)(F)F)c1
- IC50 [6]: 305 nM
- CC50 [7]: > 128000 nM
- selectivity ratio [3]: > 35
- EC50 [4]: 3660 nM

Compound: Cc1cc(C)cc(S(=O)(=O)n2c(=O)[nH]c3ccc(Cl)nc32)c1
- IC50 [1]: 2800 nM
- IC50 [2]: 27000 nM
- IC50 [6]: 20 nM
- CC50 [7]: > 272000 nM
- selectivity ratio [3]: > 10500
- EC50 [4]: 26 nM
- IC50 [5]: 70 nM

Compound: Cc1ccc(S(=O)(=O)n2c(=O)[nH]c3ccc(Cl)cc32)c(C)c1
- IC50 [6]: 630 nM
- CC50 [7]: 39300 nM
- selectivity ratio [3]: 327
- EC50 [4]: 120 nM

Compound: Cc1ccc(C)c(S(=O)(=O)n2c(=O)[nH]c3ccc(Cl)cc32)c1
- IC50 [1]: > 40000 nM
- IC50 [2]: > 40000 nM
- IC50 [6]: 49 nM
- CC50 [7]: > 371000 nM
- selectivity ratio [3]: > 37100
- EC50 [4]: 9.7 nM
- IC50 [5]: 380 nM

Compound: Cc1ccc(S(=O)(=O)n2c(=O)[nH]c3ccc(Cl)cc32)cc1C
- IC50 [1]: 2610 nM
- IC50 [2]: > 40000 nM
- IC50 [6]: 4 nM
- CC50 [7]: > 371000 nM
- selectivity ratio [3]: > 61900
- EC50 [4]: 6 nM
- IC50 [5]: 30 nM

Compound: COc1cccc(S(=O)(=O)n2c(=O)[nH]c3ccc(Cl)cc32)c1
- IC50 [1]: 10900 nM
- IC50 [2]: > 40000 nM
- IC50 [6]: 52 nM
- CC50 [7]: > 369000 nM
- selectivity ratio [3]: > 10500
- EC50 [4]: 35 nM
- IC50 [5]: 330 nM

Compound: Cc1cc(C)c(C)c(S(=O)(=O)n2c(=O)[nH]c3ccc(Cl)cc32)c1C
- IC50 [1]: > 40000 nM
- IC50 [2]: > 40000 nM
- IC50 [6]: 40 nM
- CC50 [7]: ≥ 343000 nM
- selectivity ratio [3]: > 5410
- EC50 [4]: 63 nM
- IC50 [5]: 180 nM

Compound: O=c1[nH]c2ccc(Cl)cc2n1S(=O)(=O)c1cc(C(F)(F)F)cc(C(F)(F)F)c1
- IC50 [6]: 310 nM
- CC50 [7]: 32300 nM
- selectivity ratio [3]: 104
- EC50 [4]: 310 nM

Compound: Cc1ccccc1S(=O)(=O)n1c(=O)[nH]c2ccc(Cl)cc21
- IC50 [6]: 269 nM
- CC50 [7]: > 387000 nM
- selectivity ratio [3]: > 201
- EC50 [4]: 1920 nM

Compound: Cc1c(C)c(C)c(S(=O)(=O)n2c(=O)[nH]c3ccc(Cl)cc32)c(C)c1C
- IC50 [1]: 6700 nM
- IC50 [2]: > 40000 nM
- IC50 [6]: 47 nM
- CC50 [7]: 236000 nM
- selectivity ratio [3]: 1830
- EC50 [4]: 129 nM
- IC50 [5]: 80 nM

Compound: Cc1cc(C)c(S(=O)(=O)n2c(=O)[nH]c3ccc(Cl)cc32)c(C)c1
- IC50 [1]: > 40000 nM
- IC50 [2]: > 40000 nM
- IC50 [6]: 1.2 nM
- CC50 [7]: > 356000 nM
- selectivity ratio [3]: > 355
- EC50 [4]: 1000 nM
- IC50 [5]: 10 nM

Compound: O=c1[nH]c2ccc(Cl)cc2n1S(=O)(=O)c1cccc(C(F)(F)F)c1
- IC50 [6]: 1720 nM
- CC50 [7]: > 332000 nM
- selectivity ratio [3]: > 664
- EC50 [4]: 500 nM

Compound: O=C1Nc2ccc(Cl)cc2[C@@](C#CC2CC2)(C(F)(F)F)O1 [EFAVIRENZ]
- CC50 [7]: > 6000 nM

Compound: Cc1ccnc2c1NC(=O)c1cccnc1N2C1CC1 [NEVIRAPINE]
- CC50 [7]: > 15000 nM
